Data from ChEMBL document CHEMBL1152534, “Synthesis of oxalamide and triazine derivatives as a novel class of hybrid 4-aminoquinoline with potent antiplasmodial activity” (Bioorg Med Chem, 2009).
≈ marks a conversion by molar mass, not a printed value.

Key:
Plasmodium falciparum = assay: Antimalarial activity against chloroquine-sensitive Plasmodium falciparum 3D7 […] after 72 hrs by twofold serial dilution method; assay type: functional, organism-based
How it was run: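 P. falciparum 3D7 erythrocyte culture, 2.5% cell suspension at 0.5% parasitaemia. Compounds were twofold serially diluted from 500 ng/mL (seven concentrations) in duplicate wells and incubated 72 h. Lysis buffer with SYBR Green I (Tris pH 7.5, EDTA, saponin, Triton X-100) was added, followed by 1 h at room temperature and a fluorescence read. IC50 from non-linear regression dose–response curves.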

[1] = Selectivity index, ratio of CC50 for african green monkey (Cercopithecus aethiops) Vero cells to IC50 for chloroquine-sensitive Plasmodium falciparum 3D7; assay type: functional
How it was run: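 SI is Vero CC50 divided by the antiplasmodial IC50. For CC50, Vero (C-1008) cells at 1 × 10⁴ cells/well were exposed to varying compound concentrations for 72 h with an MTT read-out. CC50 is the concentration killing 50% of cells.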

Plasmodium yoelii [2] = assay: Antiplasmodial activity against Plasmodium yoelii infected in Swiss mice (Mus musculus) erythrocytes assessed as inhibition of beta-hematin formation after 16 hrs by fluorescence assay; assay type: functional, organism-based; settings: in the assay text read “absorbance measurement at 400 nm” for “fluorescence assay”
How it was run: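 Plasma came from P. yoelii-infected mouse blood at about 50% parasitemia, collected in citrate and centrifuged. The mix held 100 mM sodium acetate pH 5.1, 50 µL plasma and 100 µM hemin substrate in 1.0 mL, run in triplicate at 37 °C for 16 h with shaking. The pellet was dissolved in Tris-HCl pH 7.4 with 2.5% SDS. Absorbance at 400 nm; IC50 by non-linear regression.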

Plasmodium yoelii [3] = assay: Antimalarial activity against chloroquine-resistant Plasmodium yoelii N67 infected in Swiss mice (Mus musculus) assessed as inhibition of parasitaemia at 50 mg/kg, intraperitoneally administered daily for 4 days measured on day 4 post-infection; assay type: functional; settings: for inhibition in vivo at 50 mg/kg: N67, ip, 96 h, route intraperitoneal
How it was run: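 Swiss mice were inoculated with 1 × 10⁶ P. yoelii N-67 parasitized RBC on day 0. Groups of five received compound as an aqueous suspension with a few drops of Tween 80, at 50 mg/kg/day intraperitoneally once daily from day 0 to 3. Parasitaemia was read from thin smears on day 4, with group-mean percent suppression against untreated controls.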

Plasmodium yoelii [4] = assay: Antimalarial activity against chloroquine-resistant Plasmodium yoelii N67 infected in Swiss mice (Mus musculus) assessed as inhibition of parasitaemia at 10 mg/kg, perorally administered for 4 days measured on day 4 post-infection; assay type: functional; settings: N67, 96 h, route oral
How it was run: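 Swiss mice were inoculated with 1 × 10⁶ P. yoelii N-67 parasitized RBC on day 0. Groups of five were dosed with chloroquine orally at 10 mg/kg once daily from day 0 to 3. Parasitaemia was read from thin blood smears on day 4, and percent suppression was calculated from the group mean against untreated controls.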

[5] = Plasmodium falciparum, 3D7, Vero, 72 h, read-out: IC50

Structure (SMILES)	IC50 (Plasmodium falciparum; [5])	Ratio CC50/IC50 [1]	IC50 (Plasmodium yoelii [2]; Plasmodium yoelii, 16 h)	IC50 (Plasmodium falciparum; vero)	also measured
CCN(CC)CCNc1nc(NCCNc2ccnc3cc(Cl)ccc23)nc(N2CCCCC2)n1	0.0147 µg/mL (≈ 0.0295 µM)	223.13	10.2 µg/mL (≈ 20.4 µM)		
Cn1cc(C(=O)C(=O)N2CCN(c3ccnc4cc(Cl)ccc34)CC2)c2ccccc21				Not Active	
O=C(C(=O)N1CCN(CCNc2ccnc3cc(Cl)ccc23)CC1)c1c[nH]c2ccccc12				Not Active	
CCCCNC(=O)C(=O)NCCCNc1ccnc2cc(Cl)ccc12	0.233 µg/mL (≈ 0.643 µM)	38.13	15.7 µg/mL (≈ 43.2 µM)		
CN(C)CCNc1nc(NCCCNc2ccnc3cc(Cl)ccc23)nc(N2CCOCC2)n1	0.164 µg/mL (≈ 0.337 µM)	219.77	7.94 µg/mL (≈ 16.3 µM)		
CCCCNC(=O)C(=O)NCCNc1ccnc2cc(Cl)ccc12	0.233 µg/mL (≈ 0.668 µM)	18.88	6.76 µg/mL (≈ 19.4 µM)		
Clc1ccc2c(NCCNc3nc(NCCCN4CCOCC4)nc(N4CCOCC4)n3)ccnc2c1	0.0222 µg/mL (≈ 0.042 µM)	2405.86	8.58 µg/mL (≈ 16.2 µM)		
Clc1ccc2c(NCCCNc3nc(NCCCN4CCOCC4)nc(N4CCOCC4)n3)ccnc2c1	0.0521 µg/mL (≈ 0.096 µM)	706.15	8.6 µg/mL (≈ 15.9 µM)		
CN(C)CCNc1nc(NCCNc2ccnc3cc(Cl)ccc23)nc(N2CCOCC2)n1	0.0394 µg/mL (≈ 0.0835 µM)	1291.71	8.1 µg/mL (≈ 17.2 µM)		
CN(C)CCNC(=O)C(=O)NCCCNc1ccnc2cc(Cl)ccc12	0.0264 µg/mL (≈ 0.0699 µM)	2527.65	7.98 µg/mL (≈ 21.1 µM)		inhibition in vivo at 50 mg/kg (Plasmodium yoelii [3]): 70.5%
CN(C)CCNC(=O)C(=O)N1CCN(c2ccnc3cc(Cl)ccc23)CC1				Not Active	
O=C(NCCCNc1ccnc2cc(Cl)ccc12)C(=O)NCCN1CCOCC1	0.0822 µg/mL (≈ 0.196 µM)	191.82	10.7 µg/mL (≈ 25.4 µM)		
O=C(NCCCN1CCOCC1)C(=O)N1CCN(c2ccnc3cc(Cl)ccc23)CC1				Not Active	
CN1CCN(c2nc(NCCNc3ccnc4cc(Cl)ccc34)nc(N3CCOCC3)n2)CC1	0.01 µg/mL (≈ 0.0207 µM)	4692.08	6.19 µg/mL (≈ 12.8 µM)		Activity (Plasmodium yoelii [3]): Toxic
O=C(NCCCN1CCOCC1)C(=O)N1CCN(CCNc2ccnc3cc(Cl)ccc23)CC1	0.0408 µg/mL (≈ 0.0835 µM)	1221.84			IC50 (Plasmodium yoelii [2]): Not Active
CN(C)CCNC(=O)C(=O)N1CCN(CCNc2ccnc3cc(Cl)ccc23)CC1	0.0844 µg/mL (≈ 0.195 µM)	65	< 20 µg/mL		
CN(C)CCNc1nc(NCCCNc2ccnc3cc(Cl)ccc23)nc(N2CCCCC2)n1	0.0156 µg/mL (≈ 0.0323 µM)	330.11	8.19 µg/mL (≈ 16.9 µM)		
Clc1ccc2c(NCCCNc3nc(NCCCN4CCOCC4)nc(N4CCCCC4)n3)ccnc2c1	0.00523 µg/mL (≈ 0.00968 µM)	860.41	7.54 µg/mL (≈ 14 µM)		Activity (Plasmodium yoelii [3]): Toxic
CN1CCN(c2nc(NCCCNc3ccnc4cc(Cl)ccc34)nc(N3CCOCC3)n2)CC1	0.0401 µg/mL (≈ 0.0805 µM)	704.25	8.55 µg/mL (≈ 17.2 µM)		
O=C(NCCCNc1ccnc2cc(Cl)ccc12)C(=O)NCCCN1CCOCC1	0.0254 µg/mL (≈ 0.0586 µM)	1625.52	8.74 µg/mL (≈ 20.1 µM)		inhibition in vivo at 50 mg/kg (Plasmodium yoelii [3]): 21.4%
CCN(CC)CCNC(=O)C(=O)NCCNc1ccnc2cc(Cl)ccc12	0.0503 µg/mL (≈ 0.128 µM)	605.61	7.01 µg/mL (≈ 17.9 µM)		
O=C(NCCN1CCOCC1)C(=O)N1CCN(c2ccnc3cc(Cl)ccc23)CC1				Not Active	
CCN(CC)CCNC(=O)C(=O)N1CCN(CCNc2ccnc3cc(Cl)ccc23)CC1	0.0798 µg/mL (≈ 0.173 µM)	194			IC50 (Plasmodium yoelii [2]): Not Active
CCN(CC)CCNc1nc(NCCCNc2ccnc3cc(Cl)ccc23)nc(N2CCCCC2)n1	0.00897 µg/mL (≈ 0.0175 µM)	1011.15	7.45 µg/mL (≈ 14.5 µM)		
Clc1ccc2c(NCCNc3nc(NCCCN4CCOCC4)nc(N4CCCCC4)n3)ccnc2c1	0.0656 µg/mL (≈ 0.125 µM)	65.21	7.79 µg/mL (≈ 14.8 µM)		

Structure (SMILES)	IC50 (Plasmodium falciparum; [5])	Ratio CC50/IC50 [1]	IC50 (Plasmodium yoelii [2]; Plasmodium yoelii, 16 h)	IC50 (Plasmodium falciparum; vero)	also measured
CN(C)CCNc1nc(NCCNc2ccnc3cc(Cl)ccc23)nc(N2CCCCC2)n1	0.0159 µg/mL (≈ 0.0338 µM)	1062.3	13.3 µg/mL (≈ 28.4 µM)		
CC(C)(C)NC(=O)C(=O)N1CCN(c2ccnc3cc(Cl)ccc23)CC1				Not Active	
Clc1ccc2c(NCCNc3nc(NCCN4CCOCC4)nc(N4CCOCC4)n3)ccnc2c1	0.0482 µg/mL (≈ 0.0937 µM)	1176.4	17.2 µg/mL (≈ 33.4 µM)		
Cc1ccc(S(=O)(=O)n2cc(C(=O)C(=O)N3CCN(c4ccnc5cc(Cl)ccc45)CC3)c3ccccc32)cc1				Not Active	
CCN(CC)CCNc1nc(NCCNc2ccnc3cc(Cl)ccc23)nc(N2CCOCC2)n1	0.0297 µg/mL (≈ 0.0595 µM)	1663.75	9.42 µg/mL (≈ 18.8 µM)		
Clc1ccc2c(NCCNc3nc(NCCN4CCOCC4)nc(N4CCCCC4)n3)ccnc2c1				Not Active	
CN1CCN(c2nc(NCCNc3ccnc4cc(Cl)ccc34)nc(N3CCCCC3)n2)CC1	0.00788 µg/mL (≈ 0.0163 µM)	958.12	9.1 µg/mL (≈ 18.9 µM)		Activity (Plasmodium yoelii [3]): Toxic
CN(C)CCNC(=O)C(=O)NCCNc1ccnc2cc(Cl)ccc12	0.0316 µg/mL (≈ 0.0868 µM)	383.03	11.1 µg/mL (≈ 30.5 µM)		
O=C(NCCN1CCOCC1)C(=O)N1CCN(CCNc2ccnc3cc(Cl)ccc23)CC1	0.262 µg/mL (≈ 0.551 µM)	183.05	14.2 µg/mL (≈ 29.8 µM)		
Clc1ccc2c(NCCCNc3nc(NCCN4CCOCC4)nc(N4CCCCC4)n3)ccnc2c1				Not Active	
CCN(CC)CCNc1nc(NCCCNc2ccnc3cc(Cl)ccc23)nc(N2CCOCC2)n1	0.0403 µg/mL (≈ 0.0783 µM)	1068.32	10.6 µg/mL (≈ 20.7 µM)		
Cn1cc(C(=O)C(=O)N2CCN(CCNc3ccnc4cc(Cl)ccc34)CC2)c2ccccc21				Not Active	
CC(C)(C)NC(=O)C(=O)N1CCN(CCNc2ccnc3cc(Cl)ccc23)CC1				Not Active	
CCCCNC(=O)C(=O)N1CCN(CCNc2ccnc3cc(Cl)ccc23)CC1				Not Active	
Cc1ccc(S(=O)(=O)n2cc(C(=O)C(=O)N3CCN(CCNc4ccnc5cc(Cl)ccc45)CC3)c3ccccc32)cc1				Not Active	
CCN(CC)CCCC(C)Nc1ccnc2cc(Cl)ccc12 (configuration not stated) [CHLOROQUINE]			4.87 µg/mL (≈ 15.2 µM)		inhibition in vivo at 10 mg/kg (Plasmodium yoelii [4]): 99%
Clc1ccc2c(NCCCNc3nc(NCCN4CCOCC4)nc(N4CCOCC4)n3)ccnc2c1	0.0179 µg/mL (≈ 0.0338 µM)	1017.32	8.72 µg/mL (≈ 16.5 µM)		
CCCCNC(=O)C(=O)N1CCN(c2ccnc3cc(Cl)ccc23)CC1				Not Active	
CN1CCN(c2nc(NCCCNc3ccnc4cc(Cl)ccc34)nc(N3CCCCC3)n2)CC1	0.00913 µg/mL (≈ 0.0184 µM)	530.2	7.45 µg/mL (≈ 15 µM)		
CCN(CC)CCNC(=O)C(=O)NCCCNc1ccnc2cc(Cl)ccc12	0.0156 µg/mL (≈ 0.0384 µM)	232.99	7.99 µg/mL (≈ 19.7 µM)		
O=C(NCCCN1CCOCC1)C(=O)NCCNc1ccnc2cc(Cl)ccc12	0.0313 µg/mL (≈ 0.0746 µM)	1567.05	7.18 µg/mL (≈ 17.1 µM)		inhibition in vivo at 50 mg/kg (Plasmodium yoelii [3]): 43.6%
O=C(C(=O)N1CCN(c2ccnc3cc(Cl)ccc23)CC1)c1c[nH]c2ccccc12				Not Active	
CCN(CC)CCNC(=O)C(=O)N1CCN(c2ccnc3cc(Cl)ccc23)CC1	0.042 µg/mL (≈ 0.1 µM)	1183.41	< 20 µg/mL		
O=C(NCCNc1ccnc2cc(Cl)ccc12)C(=O)NCCN1CCOCC1	0.0908 µg/mL (≈ 0.224 µM)	567.43	6.87 µg/mL (≈ 16.9 µM)		
